Laboratory results: ChEMBL document CHEMBL1146361, “Studies on acyclic pyrimidines as inhibitors of mycobacteria” (Bioorg Med Chem, 2007)

Tests used:
[1] = test system: Mycobacterium tuberculosis; test: Antimycobacterial activity against Mycobacterium bovis BCG by MABA; type: functional, variant bovis BCG
How it was run: (§1)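 Compounds in DMSO (100× highest final concentration), diluted in 7H9GC; tested at 100, 50, 10 and 1 µg/mL in triplicate, three experiments. Frozen inoculum diluted in 7H9GC. Read visually and spectrophotometrically. […], mean given. Visual MIC = lowest concentration preventing blue-to-pink change.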

[2] = test system: Mycobacterium tuberculosis; test: Antimycobacterial activity against Mycobacterium bovis BCG at 100 ug/mL after 24 to 48 hrs by MABA; type: functional; details: variant bovis BCG; how it was run: as §1
[3] = test system: Mycobacterium tuberculosis; test: Antimycobacterial activity against Mycobacterium bovis BCG at 50 ug/mL after 24 to 48 hrs by MABA; type: functional; details: variant bovis BCG; how it was run: as §1
[4] = test system: Mycobacterium tuberculosis; test: Antimycobacterial activity against Mycobacterium bovis BCG at 10 ug/mL after 24 to 48 hrs by MABA; type: functional; details: variant bovis BCG; how it was run: as §1
[5] = test system: Mycobacterium tuberculosis; test: Antimycobacterial activity against Mycobacterium bovis BCG at 1 ug/mL after 24 to 48 hrs by MABA; type: functional; details: variant bovis BCG; how it was run: as §1

## O=c1[nH]c(=O)n(COCCO)cc1Cl
[1]
  Inhibition: 0%

## O=c1ccn(COCCO)c(=O)[nH]1
[1]
  Inhibition: 0%

## Cc1cn(COCCO)c(=O)[nH]c1=O
[1]
  Inhibition: 0%

## [N-]=[N+]=NC(CI)c1cn(COC(CO)CO)c(=O)[nH]c1=O (stereo unspecified)
[1]
  Inhibition: 0%

## [N-]=[N+]=NC(CBr)c1cn(COC(CO)CO)c(=O)[nH]c1=O (stereo unspecified)
[1]
  Inhibition: 0%

## [N-]=[N+]=NC(CI)c1cn(COCCO)c(=O)[nH]c1=O (stereo unspecified)
[2]
  inhibition at 100 µg/mL: 50%
[3]
  inhibition at 50 µg/mL: 50%

## [N-]=[N+]=NC(CBr)c1cn(COCCO)c(=O)[nH]c1=O (stereo unspecified)
[3]
  inhibition at 50 µg/mL: 100%

## O=c1[nH]c(=O)n(COCCO)cc1I
[1]
  Inhibition: 0%

## Nc1cn(COCCO)c(=O)[nH]c1=O
[2]
  inhibition at 100 µg/mL: 50%
[3]
  inhibition at 50 µg/mL: 50%

## CCCCCCCCCCC#Cc1cn(COCCO)c(=O)n(C#CCCCCCCCCCC)c1=O
[1]
  Inhibition: 0%

## CCCCCCCCC#Cc1cn(COC(CO)CO)c(=O)[nH]c1=O
[2]
  inhibition at 100 µg/mL: 100%
[3]
  inhibition at 50 µg/mL: 100%
[4]
  inhibition at 10 µg/mL: 60%

## CCCCCCCCCCC#Cc1cn(COC(CO)CO)c(=O)[nH]c1=O
[5]
  inhibition at 1 µg/mL: 50%
[2]
  inhibition at 100 µg/mL: 100%
[3]
  inhibition at 50 µg/mL: 100%
[4]
  inhibition at 10 µg/mL: 80%

## CCc1cn(COCCO)c(=O)[nH]c1=O
[1]
  Inhibition: 0%

## CCCCCC#Cc1cn(COCCO)c(=O)[nH]c1=O
[1]
  Inhibition: 0%

## O=c1[nH]c(=O)n(COCCO)cc1F
[1]
  Inhibition: 0%

## O=c1[nH]c(=O)n(COCCO)cc1Br
[1]
  Inhibition: 0%

## [N-]=[N+]=NC(CCl)c1cn(COC(CO)CO)c(=O)[nH]c1=O (stereo unspecified)
[1]
  Inhibition: 0%

## [N-]=[N+]=NC(CCl)c1cn(COCCO)c(=O)[nH]c1=O (stereo unspecified)
[2]
  inhibition at 100 µg/mL: 100%
[3]
  inhibition at 50 µg/mL: 100%
[4]
  inhibition at 10 µg/mL: 50%

## O=c1[nH]c(=O)n(COCCO)cc1[N+](=O)[O-]
[1]
  Inhibition: 0%

## C=C(N=[N+]=[N-])c1cn(COCCO)c(=O)[nH]c1=O
[2]
  inhibition at 100 µg/mL: 50%
[3]
  inhibition at 50 µg/mL: 50%
[4]
  inhibition at 10 µg/mL: 50%

## C=C(N=[N+]=[N-])c1cn(COC(CO)CO)c(=O)[nH]c1=O
[1]
  Inhibition: 0%

## C=Cc1cn(COCCO)c(=O)[nH]c1=O
[1]
  Inhibition: 0%

## C=Cc1cn(COC(CO)CO)c(=O)[nH]c1=O
[1]
  Inhibition: 0%

## O=c1[nH]c(=O)n(COC(CO)CO)cc1I [IODACYCLUR]
[1]
  Inhibition: 0%

## CO[C@H]1/C=C/O[C@@]2(C)Oc3c(C)c(O)c4c(O)c(c(/C=N/N5CCN(C)CC5)c(O)c4c3C2=O)NC(=O)/C(C)=C\C=C\[C@H](C)[C@H](O)[C@@H](C)[C@@H](O)[C@@H](C)[C@H](OC(C)=O)[C@@H]1C [RIFAMPIN]
[5]
  inhibition at 1 µg/mL: 100%
